In ChEMBL document CHEMBL3779898, “3,3'-OH curcumin causes apoptosis in HepG2 cells through ROS-mediated pathway” (Eur J Med Chem, 2016):

Experiments:
HepG2 [1] = assay: Cytotoxicity against human HepG2 cells assessed as reduction in cell viability after 48 hrs by MTT assay; format: functional, cell-based; conditions: HepG2, 48 h
Procedure, shortened: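 HepG2 seeded at 3×10^3/well, grown 24 h, then exposed to compounds for 48 h. MTT (0.5 mg/mL) added for 4 h, formazan dissolved in DMSO, absorbance read at 570 nm. IC50 = concentration giving 50% loss of viability; mean ± SD of three determinations.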

HepG2 [2] = assay: Induction of apoptosis in human HepG2 cells assessed as early apoptotic cells at 5 mM after 24 hrs by Annexin V-FITC/propidium iodide staining based flow cytometry (reference value: 2.8%); format: functional
Procedure, shortened: (§1)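 HepG2 plated at 5×10^5/well, grown 24 h, then treated 24 h; where indicated, 1 h pretreatment with 5 mM GSH or NAC. Cells stained with Annexin V-FITC/PI; 10,000 cells per sample analysed by flow cytometry into early apoptotic, late apoptotic and necrotic quadrants; triplicate.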

HepG2 [3] = assay: Induction of apoptosis in human HepG2 cells assessed as late apoptotic cells at 5 mM after 24 hrs by Annexin V-FITC/propidium iodide staining based flow cytometry (reference value: 5.4%); format: functional; procedure, shortened: as §1
HepG2 [4] = assay: Induction of apoptosis in human HepG2 cells assessed as necrotic cells at 5 mM after 24 hrs by Annexin V-FITC/propidium iodide staining based flow cytometry (reference value: 1.6%); format: functional; procedure, shortened: as §1

SMILES	IC50 (HepG2 [1]) [µM]	further results
O=C(/C=C/c1ccccc1O)CC(=O)/C=C/c1ccccc1O	50	–
COc1ccc(/C=C/C(=O)CC(=O)/C=C/c2ccc(OC)cc2)cc1	> 200	–
COc1ccccc1/C=C/C(=O)CC(=O)/C=C/c1ccccc1OC	125	–
O=C(/C=C/c1ccccc1)CC(=O)/C=C/c1ccccc1	> 200	–
CC(=O)N[C@@H](CS)C(=O)O [ACETYLCYSTEINE]	–	Activity (HepG2 [2]): 2.6%; Activity (HepG2 [3]): 6.6%; Activity (HepG2 [4]): 1.9%
O=C(/C=C/c1ccc(C(F)(F)F)cc1)CC(=O)/C=C/c1ccc(C(F)(F)F)cc1	> 200	–
